Screening data from PubChem BioAssay.
Shown are actives, neighbours in structure and some others; about 2.2% of the full set was active somewhere.
NadD block – blocks S. aureus nicotinate mononucleotide adenylyltransferase. purified NadD enzyme, colorimetric absorbance read-out. inhibition, % at 20 µM. actives 0.78% (n = 360,000). AID 602399; in the data active = inhibition above about 26%
rCAG RNA binder – r(CAG) repeat RNA binding | TO-PRO-1 dye displacement fluorescence | inhibition, % at 3 µM | actives 1.3% (n = 370,000) | AID 651821;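 active = inhibition above the plate cutoff, the mean of all test compounds on that plate plus 3 SD, cut at about 35% in these data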;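 note: higher means more dye released from RNA so lower well fluorescence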
ASAP1 GAP inh – blocks human ASAP1-stimulated Arf1 GTP hydrolysis; actives 0.19% (n = 360,000); GDP FP detection; inhibition, % at 16.5 µM; AID 624377; Q9ULH1; in the data active = inhibition above about 25%
ARFGAP1 inh – rat ARFGAP1 inhibition | Arfgap1-stimulated ARF1 GTP hydrolysis, GDP FP detection | Q62848 | actives 0.26% (n = 360,000) | inhibition, % at 16.5 µM;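 active = inhibition above a per-plate limit, mean inhibition of low control wells plus 3 SD, cut at about 25% in these data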
Target sequence (Q62848 1-136 limits assumed): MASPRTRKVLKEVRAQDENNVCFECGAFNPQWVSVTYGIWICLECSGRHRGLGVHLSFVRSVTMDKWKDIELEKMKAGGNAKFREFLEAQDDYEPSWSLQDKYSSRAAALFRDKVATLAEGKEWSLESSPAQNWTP
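Material: rat Arfgap1 GAP domain (His6, aa 1-136), purified enzyme. Also added: human ARF1(Δ1-17)-GTP substrate. Compound dosing: 16.5 µM single point, 1.26% DMSO. Timing: enzyme reaction 120 min at 25 °C after 20 min preincubation. Signal: GDP detection by fluorescence polarization. Read-out basis: percent inhibition of GAP-stimulated GDP formation, scaled between DMSO and no-Arfgap1 medians.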
A number is an active result; i = inactive; nt = not tested or not shown; ! = not active in a repeat.

SMILES	NadD block	rCAG RNA binder	ASAP1 GAP inh	ARFGAP1 inh
CCOc1c(Cl)cc(C(=O)Nc2ccccc2C(=O)O)cc1Cl	i	50.9	i	i
Cc1ccc(OCc2n[nH]c(=S)n2-c2ccc(Cl)cc2)cc1	i	i	i	i
Cc1ccc(NS(=O)(=O)c2cc([N+](=O)[O-])ccc2NNC(=S)Nc2cccc(Cl)c2)c(C)c1	45.7	nt	nt	nt
CC(C)c1cccc(-c2ccc3c(c2)S(=O)(=O)c2cccc(C(=O)NCc4ccccc4Cl)c2C3=O)c1	34.2	nt	nt	nt
Oc1ccccc1-c1ccn[nH]1	i	i	i	i
O=S(=O)(NCCc1c[nH]c2ccccc12)c1ccc(F)cc1	i	i	i	i
CCOC(=O)/C=c1\s/c(=C\c2ccccc2C)c(=O)n1CC(=O)NCc1ccc2c(c1)OCO2	i	i	i	i
CO/N=C(/C(=O)N[C@@H]1C(=O)N2C(C(=O)O)=CCS[C@H]12)c1cnc(N)s1	39	nt	nt	nt
CCCCOCCCNC(=O)C[C@H]1C[C@@]2(C(=O)OC)C(=C[C@H](COCc3ccccc3)O[C@@H]2C)N(CCC2=CCCCC2)C1=O	nt	i	i	i
O=C(NCc1ccccc1)C(c1cccc2ccccc12)n1c(=O)c(-c2ccco2)nc2ccccc21 (centres undefined)	nt	38	i	i
COc1ccc(C2NC(=S)NC3=C2CCCC3=C2SCCS2)cc1 (centres undefined)	61.2	i	i	i
CN(C)c1ccc(C=c2c3cc([N+](=O)[O-])ccc3n3c2cc(-c2ccccc2)[n+]3C)cc1	48	i	i	39
O=C(CCN1C(=O)CC1c1ccco1)N1CCOCC1 (centres undefined)	i	nt	nt	nt
CN(C)c1ccc(/C=C2\SC(=O)N(CC(O)Cn3c4ccccc4c4ccccc43)C2=O)cc1 (centres undefined)	33.3	i	i	i
Cc1ccc(NC(=O)CC2SC(=O)N(c3ccccc3)C2=O)cc1 (centres undefined)	i	37	i	i
Nc1[nH]c(C(=O)c2ccccc2)c(-c2ccccc2Cl)c1C(=O)c1ccccc1	i	i	i	i
CCn1c(C)cc(/C=C2/NC(=O)N(CC(=O)Nc3cccc(C)c3)C2=O)c1C	33	i	i	i
CC1(C)c2[nH]c3ccccc3c2C[C@@H]2C(=O)N(c3cc(F)ccc3F)C(=O)N21	i	i	28	i
CN(C)c1ccc(C=c2c3ccccc3n3c2cc(-c2ccc(Cl)cc2)[n+]3C)cc1	39	i	i	i
O=C(CC1SC(=O)N(c2ccccc2)C1=O)Nc1ccccc1 (centres undefined)	i	i	i	i
C/C(=N\Nc1nccnc1Cl)c1ccc(O)cc1	i	i	i	i
O=C(NCc1ccccc1)[C@@H]1CCCN1C(=O)[C@H]1CCCN1C(=O)c1ccc(Cl)c(Cl)c1	nt	i	i	i
COc1cccc(OCc2cc(C3Nc4ccccc4C(=O)N3Cc3ccco3)ccc2OC)c1 (centres undefined)	30.5	i	i	i
COc1cccc(/C=N/NC(=O)c2nc(-c3ccccc3)cc(-c3ccccc3)n2)c1O	29.2	i	i	i
O=C(/C=C/c1ccco1)Nc1sc2c(c1C(=O)O)CCC2	i	i	i	i
SMILES	NadD block	rCAG RNA binder	ASAP1 GAP inh	ARFGAP1 inh
CCOc1ccc(/C(CCC(=O)O)=N/NC(=S)NCCc2ccccc2)cc1	i	36	i	i
Cc1ccc(N=Nc2c(N)[nH]n3c(=O)cc(-c4ccccc4)nc23)cc1	55.3	i	i	i
COc1ccccc1NS(=O)(=O)c1cc([N+](=O)[O-])ccc1N/N=C/c1sc(N2CCOCC2)nc1-c1ccccc1	37	i	i	i
Cc1ccc(N=Cc2cc(Cc3ccccc3Cl)cc([N+](=O)[O-])c2O)c(O)c1	42.3	nt	nt	nt
COc1ccc(-c2coc3c(C(=O)Nc4cccc(NS(C)(=O)=O)c4)cccc23)c(C)c1	i	i	i	i
N#Cc1ccc(S(=O)(=O)N2CCCc3nc(-c4ccc(F)cc4)ccc32)cc1	nt	i	i	i
COc1cc(NC(=O)c2ccno2)cc(C(=O)Nc2cccc(C(F)(F)F)c2)c1	i	i	i	i
C/C(=N/NC(=O)c1ccoc1C)c1cccs1	nt	i	nt	nt
CCN(CC)C(=O)C1=C(C)N(Cc2ccc(C(C)(C)C)cc2)C(=O)C(CC(=O)NC(c2ccccc2)c2ccccc2)C1 (centres undefined)	i	i	i	i
COc1cccc(/C=N/Nc2nc(Nc3ccc([N+](=O)[O-])cc3)nc(N3CCCC3)n2)c1O	35	i	i	i
Oc1cccc(C=Nc2cccc3ccccc23)c1O	45	i	i	i
Oc1ccc(C23CC4CC(CC(C4)C2)C3)cc1O	34.8	i	i	i
O=C1CCN(Cc2ccc(Br)cc2)CCN1[C@H](CO)Cc1ccccc1	i	i	i	i
COc1ccc(-c2cccc(C3CC=CC4C3C(=O)N(Cc3ccccc3)C4c3ccc(C(F)(F)F)cc3)c2)cc1 (centres undefined)	i	i	i	i
CCOC(=O)Cc1nnc(NC(=O)Nc2ccccc2)s1	i	35	i	i
